Reference: ChEMBL document CHEMBL1137371, “Pyrazolidine-3,5-diones and 5-hydroxy-1H-pyrazol-3(2H)-ones, inhibitors of UDP-N-acetylenolpyruvyl glucosamine reductase” (J Med Chem, 2006)
Converted amounts (≈) assume the structure as drawn. The source made the active and inactive calls. The calls are words filed in the database; no cut-off is given here.

Tests used:
[1] = system: Escherichia coli; assay: Antibacterial activity against Escherichia coli GC 4560 (imp) by micro-broth dilution method; type: functional
How it was run: (§1)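 Broth microdilution in Mueller-Hinton II medium per NCCLS recommendations. Inoculum 5 × 10⁵ cfu/mL, compound range 0.06-128 µg/mL. MIC read after 18 h at 35 °C in ambient air.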

[2] = system: Enterococcus faecalis; assay: Antibacterial activity against vancomycin resistant Enterococcus faecalis GC 2242 by microbroth dilution method; type: functional
[3] = target: T1, UDP-N-acetylenolpyruvoylglucosamine reductase (Escherichia coli K-12, UniProt P08373); assay: Inhibition of MurB activity
T1 sequence (P08373 whole entry): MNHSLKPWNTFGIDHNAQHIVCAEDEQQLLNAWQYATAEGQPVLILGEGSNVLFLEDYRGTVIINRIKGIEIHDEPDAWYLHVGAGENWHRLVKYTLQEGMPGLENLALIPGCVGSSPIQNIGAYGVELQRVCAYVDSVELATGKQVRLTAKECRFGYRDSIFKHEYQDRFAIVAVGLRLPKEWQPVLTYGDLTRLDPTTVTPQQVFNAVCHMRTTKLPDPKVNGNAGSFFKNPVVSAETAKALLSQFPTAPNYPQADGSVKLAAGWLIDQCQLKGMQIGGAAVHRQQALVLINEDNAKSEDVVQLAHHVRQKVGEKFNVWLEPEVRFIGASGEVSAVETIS
How it was run: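 Recombinant E. coli MurB was expressed in BL21(λDE3) and purified. Enzyme (20 nM) was preincubated 20 min with inhibitor at 1.6, 3.2, 6.4, 12.8, 25 and 50 µM. Reaction in 50 mM Tris-HCl pH 8.0 with 10 mM KCl, 50 µM enolpyruvyl UDP-GlcNAc and 100 µM NADPH. NADPH oxidation followed as A340 decrease over 5 min. IC50 from sigmoid Hill fit, mean of three runs.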

[4] = system: Streptococcus pneumoniae; assay: Antibacterial activity against penicillin resistant Streptococcus pneumoniae GC 1894 by microbroth dilution method; type: functional
[5] = system: Staphylococcus aureus; assay: Antibacterial activity against methicillin resistant Staphylococcus aureus GC 1131 by micro-broth dilution method; type: functional
[6] = system: Candida albicans; assay: Antibacterial activity against Candida albicans by micro-broth dilution method; type: functional, organism-based; how it was run: as §1
[7] = system: Staphylococcus epidermidis; assay: Inhibition of soluble peptidoglycan biosynthesis in Staphylococcus epidermidis; type: functional, organism-based
How it was run: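 S. epidermidis was grown in BHI to OD600 0.6, washed and concentrated tenfold in cell-wall-enriched medium. Cells incubated with 50 µg/mL chloramphenicol, 100 µg/mL penicillin G, [¹⁴C]-GlcNAc (2.9 µM/40 nCi) and compound at 0-25 µg/mL, 1 h, 37 °C, shaking. Supernatant precipitated with 5% TCA/0.4% BSA, 30 min at 4 °C, then filtered and scintillation counted.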

[8] = system: Streptococcus pneumoniae; assay: Antibacterial activity against Streptococcus pneumoniae in presence of 4% bovine serum albumin; type: functional
[9] = Escherichia coli, GC 4560, read-out: MIC
[10] = Enterococcus faecalis, GC 2242, read-out: MIC
[11] = Streptococcus pneumoniae, GC 1894, read-out: MIC
[12] = Staphylococcus aureus, GC 1131, read-out: MIC

Compound	MIC [1, 9] [µg/mL]	MIC [2, 10] [µg/mL]	IC50 [3] [µM]	MIC [4, 11] [µg/mL]	MIC [5, 12] [µg/mL]	Activity [6]	IC50 [7] [µM]	MIC [8] [µg/mL]	MIC [1] [µg/mL]	MIC [2] [µg/mL]	MIC [4] [µg/mL]	MIC [5] [µg/mL]
O=C(c1ccc(-c2ccccc2)cc1)c1c(O)n(-c2ccc(Cl)cc2)n(-c2ccc(Cl)cc2)c1=O	> 100	0.39 (≈ 0.778 µM)	6.1	0.3 (≈ 0.598 µM)	3.1 (≈ 6.18 µM)	inactive	4.9	> 128				
O=C(Nc1ccc(Cl)cc1)c1c(O)n(-c2cccc(Cl)c2)n(-c2cccc(Cl)c2)c1=O	> 128	0.25 (≈ 0.527 µM)	8.6	< 0.12	0.5 (≈ 1.05 µM)	inactive	3	> 128				
O=C1CC(=O)N(c2ccc(F)cc2)N1c1ccc(F)cc1	64 (≈ 222 µM)	128 (≈ 444 µM)	> 87	64 (≈ 222 µM)	128 (≈ 444 µM)							
O=C(Nc1ccc(Cl)c(Cl)c1)c1c(O)n(-c2ccc(Cl)c(Cl)c2)n(-c2ccc(Cl)c(Cl)c2)c1=O	> 128	0.5 (≈ 0.865 µM)	4.8	0.5 (≈ 0.865 µM)	64 (≈ 111 µM)	inactive		> 128				
O=C(c1ccc(OC(F)(F)F)cc1)c1c(O)n(-c2ccc(Cl)cc2)n(-c2ccc(Cl)cc2)c1=O	25.4 (≈ 49.9 µM)	0.79 (≈ 1.55 µM)	5.4	0.79 (≈ 1.55 µM)	12.7 (≈ 24.9 µM)	inactive	2	> 128				
O=C1C(=C(O)c2ccc(Cl)c(Cl)c2)C(=O)N(c2ccc(Cl)cc2)N1c1ccc(Cl)cc1	49 (≈ 99.2 µM)	0.77 (≈ 1.56 µM)	13	0.39 (≈ 0.789 µM)	6.2 (≈ 12.5 µM)	inactive		> 128				
O=C1CC(=O)N(c2cccc(Cl)c2)N1c1cccc(Cl)c1	200 (≈ 623 µM)	16 (≈ 49.8 µM)	68.5	8 (≈ 24.9 µM)	16 (≈ 49.8 µM)		56					
O=C(Nc1ccc(C(F)(F)F)cc1)c1c(O)n(-c2cccc(Cl)c2)n(-c2cccc(Cl)c2)c1=O	64 (≈ 126 µM)	< 0.12	8.7	< 0.12	0.5 (≈ 0.984 µM)	inactive	2.2	> 128				
O=C(Nc1ccc(C(F)(F)F)cc1)c1c(O)n(-c2ccc(Cl)cc2)n(-c2ccc(Cl)cc2)c1=O			5.9			inactive	8.3		16 (≈ 31.5 µM)			
O=C1CC(=O)N(c2ccccc2)N1c1ccccc1			> 100									
COc1ccc(NC(=O)c2c(O)n(-c3ccc(Cl)cc3)n(-c3ccc(Cl)cc3)c2=O)cc1			16			inactive			>128			
O=C(c1ccc(C(F)(F)F)cc1)c1c(O)n(-c2ccc(Cl)cc2)n(-c2ccc(Cl)cc2)c1=O	16 (≈ 32.4 µM)		15		8 (≈ 16.2 µM)	inactive		> 128		2 (≈ 4.05 µM)	0.5 (≈ 1.01 µM)	
Cc1ccc(NC(=O)c2c(O)n(-c3ccc(Cl)c(Cl)c3)n(-c3ccc(Cl)c(Cl)c3)c2=O)cc1	> 128	0.25 (≈ 0.478 µM)	4.8	< 0.12	16 (≈ 30.6 µM)	inactive	4	> 128				
O=C(c1cccs1)c1c(O)n(-c2ccc(Cl)cc2)n(-c2ccc(Cl)cc2)c1=O	21.6 (≈ 50.1 µM)	1.3 (≈ 3.01 µM)	5.8	0.67 (≈ 1.55 µM)	5.4 (≈ 12.5 µM)	inactive	1	> 128				
O=C(Nc1ccc(Cl)cc1)c1c(O)n(-c2ccc(Cl)cc2)n(-c2ccc(Cl)cc2)c1=O			13.7			inactive	42.2		2 (≈ 4.21 µM)			
O=C1CC(=O)N(c2ccc(Cl)c(Cl)c2)N1c1ccc(Cl)c(Cl)c1	32 (≈ 82 µM)	8 (≈ 20.5 µM)	25.1	4 (≈ 10.3 µM)	8 (≈ 20.5 µM)		41					
O=C(Nc1ccc(Cl)cc1)c1c(O)n(-c2ccccc2)n(-c2ccccc2)c1=O	> 128	1 (≈ 2.46 µM)	54	0.5 (≈ 1.23 µM)	32 (≈ 78.8 µM)	inactive		> 128				
COc1ccc(C(=O)c2c(O)n(-c3ccc(Cl)cc3)n(-c3ccc(Cl)cc3)c2=O)cc1			10		11.3 (≈ 24.8 µM)	inactive		> 128	23 (≈ 50.5 µM)	5.7 (≈ 12.5 µM)	2.8 (≈ 6.15 µM)	
O=C1CC(=O)N(c2ccc(Cl)cc2)N1c1ccc(Cl)cc1	16 (≈ 49.8 µM)	8 (≈ 24.9 µM)	71.6	8 (≈ 24.9 µM)	8 (≈ 24.9 µM)							
CCCCOc1ccc(C(=O)c2c(O)n(-c3ccc(Cl)cc3)n(-c3ccc(Cl)cc3)c2=O)cc1	> 100	0.39 (≈ 0.784 µM)	4.5	0.39 (≈ 0.784 µM)	1.6 (≈ 3.22 µM)	inactive	7.3	> 128				
O=C(c1ccc(Cl)cc1)c1c(O)n(-c2ccc(Cl)cc2)n(-c2ccc(Cl)cc2)c1=O			11			inactive		> 128	23 (≈ 50 µM)	1.4 (≈ 3.05 µM)	0.72 (≈ 1.57 µM)	5.7 (≈ 12.4 µM)
O=C(Nc1ccc(Br)cc1)c1c(O)n(-c2ccccc2)n(-c2ccccc2)c1=O	> 128	1 (≈ 2.22 µM)	42	1 (≈ 2.22 µM)	16 (≈ 35.5 µM)	inactive		> 128				
COc1ccc(CC(=O)c2c(O)n(-c3ccc(Cl)cc3)n(-c3ccc(Cl)cc3)c2=O)cc1	> 94	1.4 (≈ 2.98 µM)	40	0.73 (≈ 1.56 µM)	11.7 (≈ 24.9 µM)	inactive		> 128				
O=C(Nc1ccccc1)c1c(O)n(-c2ccccc2)n(-c2ccccc2)c1=O	> 128	8 (≈ 21.5 µM)	54	16 (≈ 43.1 µM)	64 (≈ 172 µM)	inactive		> 128				
